According to ChEMBL document CHEMBL1130191 (J Med Chem, 1997):
Converted amounts (≈) assume the structure as drawn.

Tests used:
[1] = molecular target: Protein kinase C alpha type (Homo sapiens, UniProt P17252); assay: Inhibition of Protein kinase C alpha
Summary of the method: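 Recombinant PKC-α, partially purified; protamine sulfate substrate without phosphatidylserine or diacylglycerol; γ-33P incorporation measured by spotting aliquots on P81 paper. Compounds serially diluted 10-fold in DMSO/water 50:50. Two independent experiments; IC50 in μM.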

B16 = assay: Inhibition of murine B16 Melanoma cell proliferation; format: functional, cell-based, Mus musculus
Summary of the method: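 Clonogenic assay: B16 melanoma cells (EMEM with 10% FCS, 37 °C, 5% CO2) seeded 200 per dish, attached 20 h, exposed to increasing drug concentrations 24 h, washed, regrown 12 days; methanol-fixed, crystal violet-stained, colonies >50 cells counted. IC50 is concentration giving 50% cloning efficiency versus untreated.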

Bacillus cereus = assay: Antimicrobial activity against Bacillus cereus; format: functional
Summary of the method: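 B. cereus ATCC 14579 in Mueller-Hinton broth pH 7.4, compounds diluted in DMSO across 12 tubes spanning 100 to 0.05 μg/mL; growth read after 24 h at 27 °C; MIC taken as lowest inhibitory concentration. Disk diffusion screen also run: 6 mm paper disks carrying 300 μg drug in DMSO, 24 h at 27 °C.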

P388 [2] = assay: Inhibition of P388 Leukemia cell proliferation; format: functional, cell-based; settings: Mus musculus
Summary of the method: (§1)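 P388 murine leukemia cells exposed to a range of drug concentrations for 96 h at 37 °C; viability scored by neutral red staining; IC50 is the concentration giving 50% growth inhibition.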

P388 [3] = assay: Inhibition of P388 murine leukemia cell proliferation; format: functional, cell-based; settings: Mus musculus; summary of the method: as §1
[4] = system: DNA topoisomerase I (Bos taurus); assay: Inhibition of calf thymus Topoisomerase-I
[5] = system: DNA topoisomerase II (Bos taurus); assay: Inhibition of calf thymus Topoisomerase-2

| Compound | IC50 [1] [µM] | IC50 (B16; b16) [µM] | MIC [4] [µM] | MIC [5] [µM] | also measured |
| --- | --- | --- | --- | --- | --- |
| CC(=O)OCC1OC(n2c3ccccc3c3c4c(c5c6ccccc6[nH]c5c32)C(=O)N(C)C4=O)C(OC(C)=O)C(OC(C)=O)C1OC(C)=O (stereo in doubt; 3) [listing 1 of 2 here] | > 100 | 2.5 |  |  |  |
| CC1OC(n2c3ccccc3c3c4c(c5c6ccccc6[nH]c5c32)C(=O)N(C)C4=O)C(O)C(O)C1O (stereo in doubt; 13) [listing 1 of 2 here] | 82 | 4.75 |  |  | MIC (Bacillus cereus): 103 µM (≈ 50 µg/mL) |
| CC(=O)OCC1OC(n2c3ccccc3c3c4c(c5c6ccccc6[nH]c5c32)C(=O)N(C)C4=O)C(OC(C)=O)C(OC(C)=O)C1OC(C)=O (stereo in doubt; 4) [listing 1 of 2 here] |  | 78 |  |  | IC50 (P388 [2]): > 15 µM; MIC (Bacillus cereus; Bacillus cereus, read-out: MIC): > 74 µM |
| CO[C@H]1[C@H](O)[C@@H](O)[C@H](n2c3c(Cl)cccc3c3c4c(c5c6cccc(Cl)c6[nH]c5c32)C(=O)NC4=O)O[C@@H]1CO [REBECCAMYCIN] | > 100 |  |  |  | IC50 (P388 [3]): 0.5 µM; MIC (Bacillus cereus; Bacillus cereus, read-out: MIC): 10.9 µM (≈ 6.22 µg/mL) |
| CC(=O)OCC1OC(n2c3ccccc3c3c4c(c5c6ccccc6[nH]c5c32)C(=O)N(C)C4=O)C(OC(C)=O)C(OC(C)=O)C1OC(C)=O (stereo in doubt; 6) [listing 1 of 2 here] | > 100 | 75 |  |  |  |
| CN1C(=O)c2c(c3c4ccccc4n(C4OC(CO)C(O)C(O)C4O)c3c3[nH]c4ccccc4c23)C1=O (stereo in doubt; 10) [listing 1 of 2 here] | 99 | 5.4 |  |  |  |
| CC(=O)OCC1OC(n2c3ccccc3c3c4c(c5c6ccccc6[nH]c5c32)C(=O)N(C)C4=O)C(OC(C)=O)C(OC(C)=O)C1OC(C)=O (stereo in doubt; 4) [listing 2 of 2 here] |  |  | > 15 | > 15 |  |
| CC1OC(n2c3ccccc3c3c4c(c5c6ccccc6[nH]c5c32)C(=O)N(C)C4=O)C(O)C(O)C1O (stereo in doubt; 13) [listing 2 of 2 here] |  |  | > 20 | > 20 |  |
| CC(=O)OCC1OC(n2c3ccccc3c3c4c(c5c6ccccc6[nH]c5c32)C(=O)N(C)C4=O)C(OC(C)=O)C(OC(C)=O)C1OC(C)=O (stereo in doubt; 6) [listing 2 of 2 here] |  |  | > 15 | > 15 |  |
| CC1OC(n2c3ccccc3c3c4c(c5c6ccccc6[nH]c5c32)C(=O)N(C)C4=O)C(O)C(O)C1O (stereo in doubt; 14) [listing 1 of 2 here] |  |  | 2 (≈ 0.971 µg/mL) | > 20 |  |
| CC(=O)OCC1OC(n2c3ccccc3c3c4c(c5c6ccccc6[nH]c5c32)C(=O)N(C)C4=O)C(OC(C)=O)C(OC(C)=O)C1OC(C)=O (stereo in doubt; 5) |  |  | > 15 | > 15 |  |
| CN1C(=O)c2c(c3c4ccccc4n(C4OC(CO)C(O)C(O)C4O)c3c3[nH]c4ccccc4c23)C1=O (stereo in doubt; 9) [listing 1 of 2 here] |  |  | 6 (≈ 3.01 µg/mL) | > 20 |  |
| CC1OC(n2c3ccccc3c3c4c(c5c6ccccc6[nH]c5c32)C(=O)N(C)C4=O)C(O)C(O)C1O (stereo in doubt; 14) [listing 2 of 2 here] | > 100 |  |  |  | IC50 (P388 [2]): 6.2 µM; IC50 (B16; Mus musculus, B16): 3.75 µM; MIC (Bacillus cereus): 3.1 µM (≈ 1.51 µg/mL) |
| CN1C(=O)c2c(c3c4ccccc4n(C4OC(CO)C(O)C(O)C4O)c3c3[nH]c4ccccc4c23)C1=O (stereo in doubt; 10) [listing 2 of 2 here] |  |  | 0.6 (≈ 0.301 µg/mL) | > 20 |  |
| CC(=O)OCC1OC(n2c3ccccc3c3c4c(c5c6ccccc6[nH]c5c32)C(=O)N(C)C4=O)C(OC(C)=O)C(OC(C)=O)C1OC(C)=O (stereo in doubt; 3) [listing 2 of 2 here] |  |  | > 15 | > 15 |  |
| CN1C(=O)c2c(c3c4ccccc4n(C4OC(CO)C(O)C(O)C4O)c3c3[nH]c4ccccc4c23)C1=O (stereo in doubt; 7) [listing 1 of 2 here] |  |  | > 20 | > 20 |  |
| CN1C(=O)c2c(c3c4ccccc4n(C4OC(CO)C(O)C(O)C4O)c3c3[nH]c4ccccc4c23)C1=O (stereo in doubt; 8) [listing 1 of 2 here] | > 100 | 3.3 |  |  | MIC (Bacillus cereus): 12.4 µM (≈ 6.22 µg/mL) |
| CO[C@H]1[C@H](O)[C@@H](O)[C@H](n2c3ccccc3c3c4c(c5c6ccccc6[nH]c5c32)C(=O)NC4=O)O[C@@H]1CO | > 100 |  | 1.95 (≈ 0.978 µg/mL) | > 19 | IC50 (P388 [2]): 6.8 µM; MIC (Bacillus cereus; Bacillus cereus, read-out: MIC): > 97 µM |
| CO[C@H]1[C@H](O)[C@@H](O)[C@H](n2c3c(Cl)cccc3c3c4c(c5c6cccc(Cl)c6[nH]c5c32)C(=O)N(C)C4=O)O[C@@H]1CO | > 100 |  |  |  | IC50 (P388 [2]): 0.6 µM; IC50 (B16; Mus musculus, B16): 0.61 µM; MIC (Bacillus cereus; Bacillus cereus, read-out: MIC): > 85 µM |
| CN1C(=O)c2c(c3c4ccccc4n(C4OC(CO)C(O)C(O)C4O)c3c3[nH]c4ccccc4c23)C1=O (stereo in doubt; 9) [listing 2 of 2 here] | 62 |  |  |  |  |
| CN1C(=O)c2c(c3c4ccccc4n(C4OC(CO)C(O)C(O)C4O)c3c3[nH]c4ccccc4c23)C1=O (stereo in doubt; 8) [listing 2 of 2 here] |  |  | 2 (≈ 1 µg/mL) | > 20 |  |
| CN1C(=O)c2c(c3c4ccccc4n(C4OC(CO)C(O)C(O)C4O)c3c3[nH]c4ccccc4c23)C1=O (stereo in doubt; 7) [listing 2 of 2 here] | 59 | 0.52 |  |  | IC50 (P388 [2]): 6 µM; MIC (Bacillus cereus; Bacillus cereus, read-out: MIC): 6.2 µM (≈ 3.11 µg/mL) |
| CO[C@H]1[C@H](O)[C@@H](O)[C@H](n2c3ccccc3c3c4c(c5c6ccccc6[nH]c5c32)C(=O)N(C)C4=O)O[C@@H]1CO | > 100 |  | 0.6 (≈ 0.309 µg/mL) |  | IC50 (P388 [2]): 0.7 µM; IC50 (B16; Mus musculus, B16): 1.06 µM; MIC (Bacillus cereus; Bacillus cereus, read-out: MIC): 1.55 µM (≈ 0.799 µg/mL) |
